# How the values were obtained:
# OVCAR-5 = test: Cytotoxicity against human OVCAR5 cells after 48 hrs by sulforhodamine B assay; format: functional; conditions: OVCAR-5, 48 h
# DU-145 = test: Cytotoxicity against human DU145 cells after 48 hrs by sulforhodamine B assay; format: functional; conditions: DU-145, 48 h
# COLO 205 = test: Cytotoxicity against human COLO205 cells after 48 hrs by sulforhodamine B assay; format: functional; conditions: COLO 205, 48 h
# A549 [1] = test: Cytotoxicity against human A549 cells after 48 hrs by sulforhodamine B assay; format: functional; conditions: A549, 48 h
# [2] = Cell cycle arrest in mouse DA1-3b cells assessed as accumulation at G1 phase at 10^-6 M after 24 hrs using propidium iodide staining by cytofluorometry (reference value: 52.2 %); format: functional, cell-based
# In short: (§1)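 DA1-3b murine leukemia cells were exposed to the compound for 24 h. They were then stained in a solution containing propidium iodide (50 µg/mL) and RNase A (0.5 mg/mL) and analysed on a FACScan cytofluorometer. The percentage of cells in each cell-cycle phase was reported, with several compound concentrations tested.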
# CCRF-CEM = test: Cytotoxicity against human CCRF-CEM cells after 48 hrs by sulforhodamine B assay; format: functional
# [3] = Cell cycle arrest in mouse DA1-3b cells assessed as accumulation at G2/M phase at 10^-6 M after 24 hrs using propidium iodide staining by cytofluorometry (reference value: 18.0 %); format: functional, cell-based; in short: as §1
# [4] = Cell cycle arrest in mouse DA1-3b cells assessed as accumulation at sub-G1 phase at 10^-5 M after 24 hrs using propidium iodide staining by cytofluorometry (reference value: 0.7 %); format: functional, cell-based; in short: as §1
# [5] = Cell cycle arrest in mouse DA1-3b cells assessed as accumulation at S phase at 10^-4 M after 24 hrs using propidium iodide staining by cytofluorometry (reference value: 28.0 %); format: functional, cell-based; in short: as §1
# HL-60 = test: Cytotoxicity against human HL60 cells after 48 hrs by sulforhodamine B assay; format: functional; conditions: HL-60, 48 h
# [6] = Cell cycle arrest in mouse DA1-3b cells assessed as accumulation at G2/M phase at 10^-4 M after 24 hrs using propidium iodide staining by cytofluorometry (reference value: 18.0 %); format: functional, cell-based; in short: as §1
# SF-539 = test: Cytotoxicity against human SF539 cells after 48 hrs by sulforhodamine B assay; format: functional; conditions: SF-539, 48 h
# SF-295 = test: Cytotoxicity against human SF295 cells after 48 hrs by sulforhodamine B assay; format: functional; conditions: SF-295, 48 h
# SK-MEL-2 = test: Cytotoxicity against human SK-MEL-2 cells after 48 hrs by sulforhodamine B assay; format: functional; conditions: SK-MEL-2, 48 h
# UO-31 = test: Cytotoxicity against human UO31 cells after 48 hrs by sulforhodamine B assay; format: functional; conditions: UO-31, 48 h
# A498 = test: Cytotoxicity against human A498 cells after 48 hrs by sulforhodamine B assay; format: functional; conditions: A498, 48 h
# OVCAR-3 = test: Cytotoxicity against human OVCAR3 cells after 48 hrs by sulforhodamine B assay; format: functional; conditions: OVCAR-3, 48 h
# HCC 2998 = test: Cytotoxicity against human HCC2998 cells after 48 hrs by sulforhodamine B assay; format: functional; conditions: HCC 2998, 48 h
# NCI-H322M = test: Cytotoxicity against human NCI-H322M cells after 48 hrs by sulforhodamine B assay; format: functional
# SF-268 = test: Cytotoxicity against human SF268 cells after 48 hrs by sulforhodamine B assay; format: functional; conditions: SF-268, 48 h
# CAKI-1 = test: Cytotoxicity against human Caki1 cells after 48 hrs by sulforhodamine B assay; format: functional; conditions: CAKI-1, 48 h
# HCT-116 = test: Cytotoxicity against human HCT116 cells after 48 hrs by sulforhodamine B assay; format: functional; conditions: HCT-116, 48 h
# MDA-MB-231 = test: Cytotoxicity against human MDA-MB-231/ATCC cells after 48 hrs by sulforhodamine B assay; format: functional; conditions: MDA-MB-231, 48 h
# [7] = Cell cycle arrest in mouse DA1-3b cells assessed as accumulation at sub-G1 phase at 10^-6 M after 24 hrs using propidium iodide staining by cytofluorometry (reference value: 0.7 %); format: functional, cell-based; in short: as §1
# MCF7 = test: Cytotoxicity against human MCF7 cells after 48 hrs by sulforhodamine B assay; format: functional; conditions: MCF7, 48 h
# SK-MEL-28 = test: Cytotoxicity against human SK-MEL-28 cells after 48 hrs by sulforhodamine B assay; format: functional; conditions: SK-MEL-28, 48 h
# NCI-H460 = test: Cytotoxicity against human NCI-H460 cells after 48 hrs by sulforhodamine B assay; format: functional; conditions: NCI-H460, 48 h
# SK-OV-3 = test: Cytotoxicity against human SKOV3 cells after 48 hrs by sulforhodamine B assay; format: functional; conditions: SK-OV-3, 48 h
# KM12 = test: Cytotoxicity against human KM12 cells after 48 hrs by sulforhodamine B assay; format: functional; conditions: KM12, 48 h
# [8] = Cell cycle arrest in mouse DA1-3b cells assessed as accumulation at S phase at 10^-5 M after 24 hrs using propidium iodide staining by cytofluorometry (reference value: 28.0 %); format: functional, cell-based; in short: as §1
# OVCAR-4 = test: Cytotoxicity against human OVCAR4 cells after 48 hrs by sulforhodamine B assay; format: functional; conditions: OVCAR-4, 48 h
# RXF 393 = test: Cytotoxicity against human RXF393 cells after 48 hrs by sulforhodamine B assay; format: functional; conditions: RXF 393, 48 h
# [9] = Cell cycle arrest in mouse DA1-3b cells assessed as accumulation at G2/M phase after 24 hrs using propidium iodide staining by cytofluorometry; format: functional, cell-based; in short: as §1
# [10] = Inhibition of bovine brain tubulin polymerization after 30 mins by turbidimetry analysis; parameters: species or system Bos taurus
# In short: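 Lyophilized bovine brain tubulin (97%) reconstituted to 5 mg/mL in 80 mM PIPES pH 6.9, 2 mM MgCl₂, 0.5 mM EGTA, 1.0 mM GTP and 5% glycerol. Compound in DMSO was added to this solution in a quartz cuvette at 0 °C. Assembly was followed as the rise in absorbance at 340 nm at 37 °C. IC₅₀ is the molar concentration halving the extent of assembly after 30 min.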
# [11] = Cell cycle arrest in mouse DA1-3b cells assessed as accumulation at G1 phase at 10^-5 M after 24 hrs using propidium iodide staining by cytofluorometry (reference value: 52.2 %); format: functional, cell-based; in short: as §1
# M14 = test: Cytotoxicity against human M14 cells after 48 hrs by sulforhodamine B assay; format: functional; conditions: M14, 48 h
# UACC-62 = test: Cytotoxicity against human UACC62 cells after 48 hrs by sulforhodamine B assay; format: functional; conditions: UACC-62, 48 h
# MDA-MB-468 = test: Cytotoxicity against human MDA-MB-468 cells after 48 hrs by sulforhodamine B assay; format: functional; conditions: MDA-MB-468, 48 h
# SN12C = test: Cytotoxicity against human SN12C cells after 48 hrs by sulforhodamine B assay; format: functional
# [12] = Cell cycle arrest in mouse DA1-3b cells assessed as accumulation at G2/M phase at 10^-5 M after 24 hrs using propidium iodide staining by cytofluorometry (reference value: 18.0 %); format: functional, cell-based; in short: as §1
# Hs-578T = test: Cytotoxicity against human HS578T cells after 48 hrs by sulforhodamine B assay; format: functional
# EKVX = test: Cytotoxicity against human EKVX cells after 48 hrs by sulforhodamine B assay; format: functional
# [13] = Cell cycle arrest in mouse DA1-3b cells assessed as accumulation at G1 phase at 10^-4 M after 24 hrs using propidium iodide staining by cytofluorometry (reference value: 52.2 %); format: functional, cell-based; in short: as §1
# NCI/ADR-RES = test: Cytotoxicity against human NCI/ADR-RES cells after 48 hrs by sulforhodamine B assay; format: functional
# [14] = Cell cycle arrest in mouse DA1-3b cells assessed as accumulation at sub-G1 phase at 10^-4 M after 24 hrs using propidium iodide staining by cytofluorometry (reference value: 0.7 %); format: functional, cell-based; in short: as §1
# NCI-H522 = test: Cytotoxicity against human NCI-H522 cells after 48 hrs by sulforhodamine B assay; format: functional; conditions: NCI-H522, 48 h
# K562 = test: Cytotoxicity against human K562 cells after 48 hrs by sulforhodamine B assay; format: functional; conditions: K562, 48 h
# HT-29 = test: Cytotoxicity against human HT29 cells after 48 hrs by sulforhodamine B assay; format: functional; conditions: HT-29, 48 h
# A549 [15] = test: Cytotoxicity against human A549/ATCC cells after 48 hrs by sulforhodamine B assay; format: functional; conditions: A549, 48 h
# MDA-MB-435 = test: Cytotoxicity against human MDA-MB-435 cells after 48 hrs by sulforhodamine B assay; format: functional; conditions: MDA-MB-435, 48 h
# HCT-15 = test: Cytotoxicity against human HCT15 cells after 48 hrs by sulforhodamine B assay; format: functional; conditions: HCT-15, 48 h
# [16] = Cell cycle arrest in mouse DA1-3b cells assessed as accumulation at S phase at 10^-6 M after 24 hrs using propidium iodide staining by cytofluorometry (reference value: 28.0 %); format: functional, cell-based; in short: as §1
smiles,measurement,setting,value
COc1ccc(C(=O)c2cc(OC)c(OC)c(OC)c2)c(OC)c1O,GI50,OVCAR-5,0.651 µM
same,GI50,DU-145,0.0209 µM
same,GI50,COLO 205,6.2 µM
same,GI50,A549 [1],0.0413 µM
same,Activity,[2],21.5%
same,GI50,CCRF-CEM,0.0288 µM
same,Activity,[3],47.2%
same,Activity,[4],30%
same,Activity,[5],11.6%
same,GI50,HL-60,0.0235 µM
same,Activity,[6],25.3%
same,GI50,SF-539,0.0151 µM
same,GI50,SF-295,0.0199 µM
same,GI50,SK-MEL-2,0.0266 µM
same,GI50,UO-31,0.0489 µM
same,GI50,A498,2.72 µM
same,GI50,OVCAR-3,0.0222 µM
same,GI50,HCC 2998,0.211 µM
same,GI50,NCI-H322M,< 0.01 µM
same,GI50,SF-268,0.0211 µM
same,GI50,CAKI-1,0.12 µM
same,GI50,HCT-116,0.032 µM
same,GI50,MDA-MB-231,0.0246 µM
same,Activity,[7],17.5%
same,GI50,MCF7,0.0264 µM
same,GI50,SK-MEL-28,9.46 µM
same,GI50,NCI-H460,0.0507 µM
same,GI50,SK-OV-3,0.0896 µM
same,GI50,KM12,< 0.01 µM
same,Activity,[8],11.8%
same,GI50,OVCAR-4,0.073 µM
same,GI50,RXF 393,0.0159 µM
same,Activity,[9],Dose-dependent effect
same,IC50,[10],3.2 µM
same,Activity,[11],24.7%
same,GI50,M14,< 0.01 µM
same,GI50,UACC-62,0.0273 µM
same,GI50,MDA-MB-468,0.249 µM
same,GI50,SN12C,0.0469 µM
same,Activity,[12],32.9%
same,GI50,Hs-578T,< 0.01 µM
same,GI50,EKVX,0.611 µM
same,Activity,[13],26.1%
same,GI50,NCI/ADR-RES,< 0.01 µM
same,Activity,[14],36.5%
same,GI50,NCI-H522,< 0.01 µM
same,GI50,K562,< 0.01 µM
same,GI50,HT-29,3.46 µM
same,GI50,A549 [15],0.0413 µM
same,GI50,MDA-MB-435,< 0.01 µM
same,GI50,HCT-15,0.0106 µM
same,Activity,[16],13.1%

# Reference: ChEMBL document CHEMBL1833921, “Synthesis and biological evaluation of phenstatin metabolites” (Bioorg Med Chem, 2011)
